ChEMBL document CHEMBL1155008, “Brassinosteroids: synthesis and activity of some fluoro analogues” (J Med Chem, 2008)

Key:
[1] = test system: CCRF-CEM; experiment: Cytotoxicity against human CEM cells assessed as cell survival after 72 hrs by calcein-AM assay; assay type: functional, cell-based
Outline: (§1)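 Cells grown in DMEM with 10% fetal calf serum, 4 mM glutamine, penicillin/streptomycin, 37 °C, 5% CO2. Seeded at about 1.25 × 10^5 cells/mL and stabilised 3 h. Six 4-fold dilutions added from DMSO stocks, highest usually 50 µM, DMSO ≤0.6% final. After 72 h, calcein AM for 1 h, fluorescence read. Triplicates, ≥3 repeats; IC50 from dose-response curves.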

[2] = test system: MCF7; experiment: Cytotoxicity against human MCF7 cells assessed as cell survival after 72 hrs by calcein-AM assay; assay type: functional, cell-based; settings: MCF7, 72 h; outline: as §1
[3] = test system: RPMI-8226; experiment: Cytotoxicity against human RPMI 8226 cells assessed as cell survival after 72 hrs by calcein-AM assay; assay type: functional, cell-based; settings: RPMI-8226, 72 h; outline: as §1
[4] = test system: BJ; experiment: Cytotoxicity against human BJ cells assessed as cell survival after 72 hrs by calcein-AM assay; assay type: cell-based; outline: as §1
[5] = test system: Phaseolus vulgaris; experiment: Phyto activity in Phaseolus vulgaris cv. Pinto assessed as prolongation of the second internode after 5 days by brassinolide-type activity assay; assay type: functional
Outline: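 Bean seedlings germinated 2 days, grown in perlite with diluted Hoagland solution (pH 5.7) at 25-27 °C under 16/8 h light. Seven-day-old plants with 2 mm second internodes received compound in 5 µL lanolin at the bract scar; controls got lanolin alone. ≥7 plants per experiment, ≥3 repeats. Internode length measured after 5 days, difference from control.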

Structure (SMILES)	IC50 [1] [µM]	IC50 [2] [µM]	IC50 [3] [µM]	IC50 [4] [µM]	Activity [5] [mm]
CC(=O)O[C@H]1CC[C@H]2[C@@H]3CC(=O)[C@@]4(F)CC=CC[C@]4(C)[C@H]3CC[C@]12C	> 50	> 50	> 50	> 50	21.8
C[C@]12CC[C@H]3[C@@H](CC(=O)[C@@]4(F)C[C@@H](O)[C@@H](O)C[C@]34C)[C@@H]1CC[C@@H]2O	> 50	> 50	45.4	> 50	21.8
CC[C@@H](C(C)C)[C@@H](O)[C@H](O)[C@@H](C)[C@H]1CC[C@H]2[C@@H]3CC(=O)[C@H]4C[C@H](O)[C@H](O)C[C@]4(C)[C@H]3CC[C@]12C		> 50	26	> 50	
C[C@]12CC[C@H]3[C@@H](CC(=O)[C@@]4(F)C[C@@H](O)CC[C@]34C)[C@@H]1CC[C@@H]2O	> 50	> 50	> 50	> 50	16.9
CC(=O)O[C@H]1CC[C@H]2[C@@H]3CC(=O)[C@@]4(F)C[C@H](F)CC[C@]4(C)[C@H]3CC[C@]12C	42.9	> 50	> 50	> 50	19.8
C[C@]12CC[C@H](O)C[C@@H]1C(=O)C[C@@H]1[C@@H]2CC[C@]2(C)[C@@H](OC(=O)c3ccccc3)CC[C@@H]12	> 50	> 50	> 50	> 50	3.8
C[C@]12CC[C@H]3[C@@H](CC(=O)[C@@]4(F)C[C@H](O)[C@H](O)C[C@]34C)[C@@H]1CC[C@@H]2O	> 50	> 50	> 50	> 50	19.5
C[C@]12CC[C@H]3[C@@H](CC(=O)[C@@]4(F)CC=CC[C@]34C)[C@@H]1CC[C@@H]2O	> 50	> 50	> 50	> 50	13.6
C[C@]12CC[C@@H](F)C[C@@H]1C(=O)C[C@@H]1[C@@H]2CC[C@]2(C)[C@@H](O)CC[C@@H]12	> 50	> 50	> 50	> 50	5.9
CC(=O)O[C@H]1CC[C@H]2[C@@H]3CC(=O)[C@@]4(F)C[C@H](O)CC[C@]4(C)[C@H]3CC[C@]12C	> 50	> 50	> 50	> 50	21.4
CC(C)[C@@H](C)[C@@H](O)[C@H](O)[C@@H](C)[C@H]1CC[C@H]2[C@@H]3CC(=O)[C@H]4C[C@H](F)CC[C@]4(C)[C@H]3CC[C@]12C	13.8	25.7	23.5	45.9	13.2
C[C@]12CC[C@@H](F)C[C@@H]1C(=O)C[C@@H]1[C@@H]2CC[C@]2(C)C(=O)CC[C@@H]12	> 50	> 50	> 50	> 50	14.9
CC(=O)O[C@H]1CC[C@H]2[C@@H]3CC(=O)[C@@]4(F)C[C@@H](O)CC[C@]4(C)[C@H]3CC[C@]12C	> 50	> 50	> 50	> 50	17.1
CC(C)[C@@H](C)/C=C/[C@@H](C)[C@H]1CC[C@H]2[C@@H]3CC(=O)[C@H]4C[C@@H](O)CC[C@]4(C)[C@H]3CC[C@]12C	26.4	40.4	27	42	9.4
CC(C)[C@@H](C)[C@H](O)[C@@H](O)[C@@H](C)[C@H]1CC[C@H]2[C@@H]3CC(=O)[C@H]4C[C@H](F)CC[C@]4(C)[C@H]3CC[C@]12C	13.8	25.7	23.5	45.9	13.2
CC(=O)O[C@H]1CC[C@H]2[C@@H]3CC(=O)[C@@]4(F)C[C@H](O)[C@H](O)C[C@]4(C)[C@H]3CC[C@]12C	> 50	> 50	> 50	> 50	12.3
C[C@]12CC[C@@H](F)C[C@@H]1C(=O)C[C@@H]1[C@@H]2CC[C@]2(C)[C@@H](OC(=O)c3ccccc3)CC[C@@H]12	> 50	> 50	> 50	> 50	0.8
CC(C)[C@@H](C)/C=C/[C@@H](C)[C@H]1CC[C@H]2[C@@H]3CC(=O)[C@H]4C[C@H](F)CC[C@]4(C)[C@H]3CC[C@]12C	> 50	> 50	> 50	> 50	9.9
C[C@]12CC[C@H]3[C@@H](CC(=O)[C@@]4(F)C[C@H](O)CC[C@]34C)[C@@H]1CC[C@@H]2O	> 50	> 50	> 50	> 50	43.4
CC(=O)O[C@H]1CC[C@H]2[C@@H]3CC(=O)[C@@]4(F)C[C@@H](O)[C@@H](O)C[C@]4(C)[C@H]3CC[C@]12C	> 50	> 50	> 50	> 50	21.4
C[C@]12CC[C@H]3[C@@H](CC(=O)[C@@]4(F)C[C@H](F)CC[C@]34C)[C@@H]1CC[C@@H]2O	> 50	> 50	> 50	> 50	18.4
